Experimental data gathered from unrelated publications.
Protocols differ between the studies behind these lines. Values after ≈ are worked out from the molar mass of the structure shown.

| SMILES | tested on | test | test system | conditions | endpoint | value |
| --- | --- | --- | --- | --- | --- | --- |
| COc1ccc(OC)c(NC(=O)Cc2c[nH]c3ccccc23)c1 | – | ABTS scavenging | – | – | IC50 | 1.43 µM |
| Clc1ccccc1C(c1ccccc1)(c1ccccc1)n1ccnc1 | Mucor | microbial growth, disc diffusion | – | 20000 µg/mL | inhibition zone | 22 mm |
| O=C(CN1C(=O)/C(=C/c2ccccc2F)SC1=S)Nc1ccccc1 | PC-3 | cell growth or viability, MTT | – | 10 µM | inhibition | 16.8% |
| O=C(Cc1c[nH]c2ccccc12)Nc1cccc(F)c1 | – | ABTS scavenging | – | – | IC50 | 1.12 µM |
| COc1ccccc1-c1n[nH]c2nc(N[C@H]3CC[C@H](NS(=O)(=O)CCCOCCOCCNC(=O)OC(C)(C)C)CC3)ncc12 | Leishmania donovani | parasite growth | THP-1 | intracellular, amastigote | EC50 | 5.24 µM |
| COc1cc(Nc2nccc(-c3cnn4nc(OC)ccc34)n2)cc(C(F)(F)F)c1 | Ishikawa | cell growth or viability, ATP luminescence | – | – | IC50 | 0.45 µM |
| COc1ccc(-c2ccc(-c3ccc(C(=N)N)nc3)s2)cc1 | OVCAR-4 | cell growth or viability, SRB | – | – | GI50 | 1.79 µM |
| O=C(Cc1c[nH]c2ccccc12)Nc1ccc(I)cc1 | – | ABTS scavenging | – | – | IC50 | 0.66 µM |
| O=C(CN1C(=O)/C(=C/c2cccs2)SC1=S)Nc1ccccc1 | A549 | cell growth or viability, MTT | – | 10 µM | inhibition | 23.5% |
| O=C(Cc1c[nH]c2ccccc12)Nc1ccc(F)c(F)c1 | – | ABTS scavenging | – | – | IC50 | 1.08 µM |
| CO/N=C1\CN(c2nc3c(cc2F)c(=O)c(C(=O)O)cn3C2CC2)CC1CN (stereo not drawn) | Moraxella catarrhalis | microbial growth | – | – | MIC | 2 µg/mL (≈ 5.14 µM) |
| O=C(CN1C(=O)/C(=C/c2cccc([N+](=O)[O-])c2)SC1=S)Nc1ccccc1 | PC-3 | cell growth or viability, MTT | – | 10 µM | inhibition | 17.6% |
